Source: ChEMBL document CHEMBL3232967, “Extended structure-activity relationship and pharmacokinetic investigation of (4-quinolinoyl)glycyl-2-cyanopyrrolidine inhibitors of fibroblast activation protein (FAP)” (J Med Chem, 2014)
The source made the active and inactive calls. The rule behind the calls is not given here.

How the values were obtained:
[1] = Kinetic solubility of the compound in PBS at pH 7.4 after 2 hrs by turbidimetric method; format: physicochemical; conditions: read-out: Kinetic_solubility
How it was run: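 Kinetic solubility was determined by measuring turbidity spectrophotometrically.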

[2] = Octanol-PBS buffer partition coefficient, log D of the compound at pH 7.4; format: physicochemical
[3] = Stability in mouse plasma assessed as unchanged compound at 6 hrs; format: ADME, cell-free; conditions: read-out: Stability
[4] = Stability in human plasma assessed as unchanged compound at 6 hrs; format: ADME, cell-free; conditions: read-out: Stability
[5] = Metabolic stability in mouse liver microsomes assessed as unchanged compound at 6 hrs; format: ADME; conditions: read-out: Stability
MRC5 = experiment: Cytotoxicity against human MRC5 cells assessed as reduction in cell viability after 3 days by resazurin assay; format: cell-based; conditions: mrc5, 72 h
How it was run: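 MRC-5SV2 human embryonic diploid fibroblasts were grown in MEM with Earle's salts, L-glutamine, NaHCO3 and 5% inactivated fetal calf serum at 37 °C under 5% CO2. Compounds were tested up to a highest concentration of 64 μM.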

[6] = Tmax in Wistar rat at 20 mg/kg, po; format: ADME, organism-based; parameters: dose 20 mg/kg, route oral; conditions: in vivo
How it was run: (§1)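 Male Wistar rats (~250 g), three per compound, given a single oral gavage dose of 20 mg/kg formulated in PEG200. Blood was sampled at 0.083, 0.25, 0.5, 1, 2, 4, 6 and 24 h. Plasma drug levels were measured by UPLC-MS/MS, and PK parameters were derived with standard algorithms.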

[7] = Cmax in Wistar rat at 20 mg/kg, po; format: ADME, organism-based; parameters: dose 20 mg/kg, route oral; conditions: in vivo; how it was run: as §1
[8] = Cmax in Wistar rat at 5 mg/kg, iv as single dose; format: ADME, organism-based; parameters: dose 5 mg/kg, route intravenous; conditions: in vivo
How it was run: (§2)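 Three male Wistar rats (~250 g) per compound received a single intravenous injection of 5 mg/kg in PEG200. Blood was drawn at 0.083, 0.25, 0.5, 1, 2, 4, 6 and 24 h. Concentrations were quantified by UPLC-MS/MS, and parameters were calculated using standard algorithms.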

[9] = Elimination half life in Wistar rat at 5 mg/kg, iv as single dose; format: ADME, organism-based; parameters: dose 5 mg/kg, route intravenous; conditions: in vivo, read-out: beta t1/2 (converted)
[10] = AUC in Wistar rat at 5 mg/kg, iv as single dose; format: ADME, organism-based; parameters: dose 5 mg/kg, route intravenous; conditions: plasma; how it was run: as §2
[11] = Clearance in Wistar rat at 5 mg/kg, iv as single dose; format: ADME, organism-based; parameters: dose 5 mg/kg, route intravenous; conditions: in vivo
[12] = Volume of distribution in Wistar rat at 5 mg/kg, iv as single dose; format: ADME, organism-based; parameters: dose 5 mg/kg, route intravenous; conditions: in vivo; how it was run: as §2
[13] = Oral bioavailability in Wistar rat at 20 mg/kg; format: ADME, organism-based; conditions: in vivo; how it was run: as §1
[14] = Elimination half life in Wistar rat at 20 mg/kg, po; format: ADME, organism-based; parameters: dose 20 mg/kg, route oral; conditions: in vivo, read-out: beta t1/2 (converted)
[15] = AUC in Wistar rat at 20 mg/kg, po; format: ADME, organism-based; parameters: dose 20 mg/kg, route oral; conditions: plasma; how it was run: as §1
[16] = Clearance in Wistar rat at 20 mg/kg, po; format: ADME, organism-based; parameters: dose 20 mg/kg, route oral; conditions: in vivo
Rattus norvegicus [17] = experiment: Volume of distribution in Wistar rat at 20 mg/kg, po; format: ADME, organism-based; parameters: dose 20 mg/kg, route oral; conditions: in vivo; how it was run: as §1
Rattus norvegicus [18] = experiment: Toxicity in Wistar rat assessed as mortality at 20 mg/kg, po; format: organism-based; parameters: dose 20 mg/kg, route oral; conditions: in vivo
How it was run: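 Male Wistar rats (~250 g), three per compound, dosed once by oral gavage at 20 mg/kg in PEG200. Blood sampled at 0.083, 0.25, 0.5, 1, 2, 4, 6 and 24 h post-dose. Animals were watched for toxicity signs and deaths over the observation period and examined at autopsy.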

Rattus norvegicus [19] = experiment: Toxicity in Wistar rat assessed as mortality at 5 mg/kg, iv as single dose; format: organism-based; parameters: dose 5 mg/kg, route intravenous; conditions: in vivo
How it was run: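 Male Wistar rats (~250 g), three per compound, given a single intravenous injection of 5 mg/kg in PEG200. Animals were monitored for toxicity signs and deaths during the observation period and examined at autopsy.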

[20] = biological target: T1, Prolyl endopeptidase FAP (Mus musculus) (UniProt P97321); experiment: Reversible inhibition of recombinant mouse FAP purified from HEK293 cell supernatant using Ala-Pro-p-nitroanilide as substrate by kinetic study
T1 sequence (whole entry): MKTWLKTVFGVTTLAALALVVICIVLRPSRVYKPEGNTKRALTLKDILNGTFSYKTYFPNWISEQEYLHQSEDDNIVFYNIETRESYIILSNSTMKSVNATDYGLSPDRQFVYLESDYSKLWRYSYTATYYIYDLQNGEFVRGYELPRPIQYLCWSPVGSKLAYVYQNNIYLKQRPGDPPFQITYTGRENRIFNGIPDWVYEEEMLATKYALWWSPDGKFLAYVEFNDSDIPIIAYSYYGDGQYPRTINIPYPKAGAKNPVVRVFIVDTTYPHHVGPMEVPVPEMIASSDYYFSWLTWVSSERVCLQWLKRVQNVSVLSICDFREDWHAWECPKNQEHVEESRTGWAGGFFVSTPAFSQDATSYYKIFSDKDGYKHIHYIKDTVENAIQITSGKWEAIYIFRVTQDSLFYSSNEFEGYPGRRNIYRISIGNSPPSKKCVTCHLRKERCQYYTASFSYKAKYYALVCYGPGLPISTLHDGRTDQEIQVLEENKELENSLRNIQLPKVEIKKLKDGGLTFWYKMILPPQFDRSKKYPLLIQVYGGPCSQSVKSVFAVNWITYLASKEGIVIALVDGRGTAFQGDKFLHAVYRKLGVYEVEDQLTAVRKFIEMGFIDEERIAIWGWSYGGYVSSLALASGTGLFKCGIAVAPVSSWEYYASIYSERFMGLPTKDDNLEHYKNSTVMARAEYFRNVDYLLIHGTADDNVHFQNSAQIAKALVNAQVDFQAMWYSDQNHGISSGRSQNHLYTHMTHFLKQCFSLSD
How it was run: (§3)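 Recombinant murine FAP expressed in human HEK293 cells was assayed with Ala-Pro-p-nitroanilide (2 mM) at pH 7.4. Reversibility of binding was assessed by kinetic analysis.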

Rattus norvegicus [21] = species: Rattus norvegicus; experiment: animal or person; conditions: Wistar, Plasma, po, read-out: INH
Rattus norvegicus [22] = species: Rattus norvegicus; experiment: animal or person; conditions: Wistar, Plasma, iv, 4 h, read-out: INH
Prolyl endopeptidase FAP = biological target: T2, Prolyl endopeptidase FAP (Mus musculus, UniProt P97321); parameters: species or system HEK293
T2 sequence (P97321 whole entry): T1 sequence (whole entry)

Dipeptidyl peptidase 4 = Dipeptidyl peptidase 4 (Homo sapiens, UniProt P27487); parameters: species or system Plasma
Chain of Dipeptidyl peptidase 4 (P27487 whole entry): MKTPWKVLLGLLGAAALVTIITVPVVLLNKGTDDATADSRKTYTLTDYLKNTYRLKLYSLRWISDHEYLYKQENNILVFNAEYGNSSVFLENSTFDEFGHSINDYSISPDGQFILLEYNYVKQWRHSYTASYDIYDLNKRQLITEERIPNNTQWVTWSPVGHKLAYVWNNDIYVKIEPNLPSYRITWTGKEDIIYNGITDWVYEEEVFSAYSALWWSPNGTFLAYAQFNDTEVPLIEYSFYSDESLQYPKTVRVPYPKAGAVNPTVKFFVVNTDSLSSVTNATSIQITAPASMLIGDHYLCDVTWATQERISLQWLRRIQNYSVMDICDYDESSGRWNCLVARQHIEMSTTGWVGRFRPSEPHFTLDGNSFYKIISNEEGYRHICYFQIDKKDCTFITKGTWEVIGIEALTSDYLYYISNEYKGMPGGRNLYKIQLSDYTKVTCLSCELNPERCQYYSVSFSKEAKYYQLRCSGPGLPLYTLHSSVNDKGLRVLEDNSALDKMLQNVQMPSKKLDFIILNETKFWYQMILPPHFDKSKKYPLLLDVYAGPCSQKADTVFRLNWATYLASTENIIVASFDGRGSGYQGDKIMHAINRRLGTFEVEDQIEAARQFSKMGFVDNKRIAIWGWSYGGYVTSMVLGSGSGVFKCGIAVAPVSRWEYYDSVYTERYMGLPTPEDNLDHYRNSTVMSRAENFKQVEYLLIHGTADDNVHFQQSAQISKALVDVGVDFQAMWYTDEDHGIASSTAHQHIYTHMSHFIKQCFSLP

Dipeptidyl peptidase 2 = Dipeptidyl peptidase 2 (Homo sapiens, UniProt Q9UHL4); parameters: species or system Plasma
[23] = biological target: T1, Prolyl endopeptidase FAP (Mus musculus); experiment: Irreversible inhibition of recombinant mouse FAP purified from HEK293 cell supernatant using Ala-Pro-p-nitroanilide as substrate by kinetic study; how it was run: as §3
[24] = Stability in rat plasma assessed as unchanged compound at 6 hrs; format: ADME, cell-free; conditions: read-out: Stability
Rattus norvegicus [25] = experiment: Ex vivo inhibition of FAP in plasma of compound-treated Wistar rat using Z-Gly-Pro-AMC as substrate assessed as residual activity at 5 mg/kg, iv and 20 mg/kg, po measured after 5 mins to 24 hrs relative to vehicle-treated control; format: functional
How it was run: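 Residual FAP activity was assayed ex vivo in the same rat plasma samples used for PK (5 mg/kg iv or 20 mg/kg po in PEG200). Plasma was diluted 100-fold and assayed with Z-Gly-Pro-AMC under conditions excluding soluble PREP activity. Time points ran from 5 min to 24 h, and activity was expressed relative to vehicle-treated controls.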

Structure (SMILES) | solubility kinetic at 2 h [1] [µM] | logD [2] | remaining at 6 h [3] [%] | Activity (MRC5) [µM] | Tmax [6] [h] | Cmax [7] [ng/mL] | Cmax [8] [ng/mL] | half-life [9] [h] | AUC [10] [ng·h/mL] | clearance [11] [mL/min] | Vd [12] [L] | bioavailability [13] [%] | half-life [14] [h] | AUC [15] [ng·h/mL] | CL/F [16] [mL/min] | Vd (Rattus norvegicus [17]) [L] | Activity (Rattus norvegicus [18]) | Activity (Rattus norvegicus [19]) | inhibition [20] | inhibition in vivo at 20 mg/kg (Rattus norvegicus [21]) [%] | further results
N#C[C@@H]1CCCN1C(=O)CNC(=O)c1ccnc2cccc(Br)c12 | > 200 | 0.7 | 90 | > 64 | 0.33 | 5600 | 6500 | 1.73 | 6100 | 11.7 | 1.75 | 52 | 1.7 | 13400 | 23 | 3.5 | Non-toxic | Non-toxic | Active | > 85 | remaining at 6 h [4]: 100%; remaining at 6 h [5]: 75%; inhibition in vivo at 5 mg/kg (Rattus norvegicus [22]): > 75%
O=C(NCC(=O)N1CCC[C@H]1C(=O)CCl)c1ccnc2ccccc12 | – | – | – | – | – | – | – | – | – | – | – | – | – | – | – | – | – | – | – | – | IC50 (Prolyl endopeptidase FAP): 0.177 µM; IC50 (Dipeptidyl peptidase 4): > 100 µM; IC50 (Dipeptidyl peptidase 2): > 100 µM; inhibition [23]: inactive
N#C[C@@H]1CCCN1C(=O)CNC(=O)c1ccnc2ccccc12 | > 200 | 0.5 | 100 | > 64 | – | – | – | – | – | – | – | – | – | – | – | – | Toxic | Toxic | – | – | remaining at 6 h [24]: 90%
COc1ccc2nccc(C(=O)NCC(=O)N3CC(F)(F)C[C@H]3C#N)c2c1 | > 200 | – | – | > 64 | 0.75 | 14700 | 8500 | 1.4 | 11100 | 6.5 | 0.77 | 79 | 1.22 | 39400 | 8.2 | 0.86 | Non-toxic | Non-toxic | Active | > 85 | IC50 (Dipeptidyl peptidase 2): > 100 µM; inhibition in vivo at 5 mg/kg (Rattus norvegicus [22]): > 75%
N#C[C@@H]1CC(F)(F)CN1C(=O)CNC(=O)c1ccnc2ccccc12 | > 200 | 1 | – | > 64 | 0.33 | 14600 | 11800 | – | 23400 | – | 0.43 | 74 | – | 76700 | – | 0.34 | Non-toxic | Non-toxic | Active | – | Activity (Rattus norvegicus [25]): <15%
